Assay results as given in PubChem BioAssay.
Calls of active or inactive are those of the source.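 Rule for the calls, unless noted: active = visual image review flags a hit and inhibition of aggregation exceeds 20%; inconclusive = visual hit but inhibition at or below 20%; inactive = no hit on visual image review.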

Columns and labels:
[1] = inhibitors of TNFa-induced NFkB p65 translocation, primary screen, imaging, HUVEC, MLSMR starter and 10KST1 sets (AID 438;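 active = inhibition above 20% together with a positive visual image hit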;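 note: compound added about 3h40 before a 20 min TNFalpha stimulation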;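 for inhibition: signal is the nuclear over cytoplasmic p65 intensity ratio per well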); details: HUVEC TNFa-induced p65 nuclear translocation; cell count: measured here: nuclei count (cytotoxicity indicator), at 2.08 µM; inhibition: at 2 µM, stronger effect = higher value, 0% TNFa-plus-vehicle, 100% no-TNFa wells
[2] = inhibitors of mutant huntingtin aggregation, primary screen, imaging, exon1htt(103Q)mCFP cells, high-content imaging (AID 483); details: exon1htt(103Q)mCFP cell line, aggregate imaging, at 2 µM; inhibition of aggregation: stronger effect = higher value; nuclei count: measured here: cell count, toxicity;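 note: compound exposure lasted 3 days before fixation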;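 for nuclei count: percent of the per-plate median nuclei count of sample wells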
[3] = inhibitors of E-selectin induction by TNFa, primary screen, imaging, HUVEC, immunofluorescence, MLSMR starter and 10KST1 sets (AID 487;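 active = visually confirmed hit in the image check and inhibition above 20%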;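 for inhibition: signal is fraction of cell area covered by stained E-selectin grains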;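 for nuclei count: 100% = median nuclei count of all wells on the same plate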); details: HUVEC TNFalpha-induced E-selectin immunofluorescence imaging, at 2 µM; inhibition: stronger effect = higher value; nuclei count: measured here: cell number, toxicity
[4] = target: Voltage-gated potassium channel subunit beta-2 (Rattus norvegicus) (UniProt P62483); assay: KvBeta enzyme negative modulators, primary screen, biochemical, NADPH fluorescence (AID 622;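 active = fluorescence slope higher than the sample average by over 3 SD, cut at about -0.22 in these data, passing the limit was not always enough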;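 note: slope of raw intensity against log time taken from 70 to 1610 s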); details: recombinant KvBeta, 4-cyanobenzaldehyde reduction, at 10 µM, stronger effect = higher value
Chain of Voltage-gated potassium channel subunit beta-2 (Rattus norvegicus) (P62483 whole entry, looked up): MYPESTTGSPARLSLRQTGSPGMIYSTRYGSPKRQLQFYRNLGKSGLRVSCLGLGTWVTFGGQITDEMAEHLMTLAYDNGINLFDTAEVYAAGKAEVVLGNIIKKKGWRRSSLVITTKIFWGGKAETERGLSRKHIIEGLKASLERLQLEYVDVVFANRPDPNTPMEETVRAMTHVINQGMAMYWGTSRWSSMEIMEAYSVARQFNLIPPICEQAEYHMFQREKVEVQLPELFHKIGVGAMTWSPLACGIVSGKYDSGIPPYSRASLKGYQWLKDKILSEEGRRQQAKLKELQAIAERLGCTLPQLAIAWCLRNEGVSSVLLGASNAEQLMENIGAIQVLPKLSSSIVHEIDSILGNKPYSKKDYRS

[5] = target: Voltage-gated potassium channel subunit beta-2 (Rattus norvegicus) (UniProt P62483); assay: KvBeta positive modulators, primary screen, biochemical, NADPH fluorescence (AID 623;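 active = NADPH fluorescence slope more negative than the mean of all samples by about 3 SD, 99.7% confidence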;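 note: fluorescence intensity change per second fitted from 20 to 320 s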); details: Recombinant KvBeta, NADPH fluorescence decrease slope, 10 min; at 10 µM; stronger effect = lower value
[6] = target: Muscarinic acetylcholine receptor M4 (Homo sapiens) (UniProt P08173); assay: compounds altering M4/GIRK thallium flux, either direction, primary screen, M4 allosteric agonist project, cell-based, HEK293 M4/GIRK, BTC-AM (AID 625;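 active = fluorescence slope after compound addition differing from the mean of all tested samples at 99.7% confidence, mostly higher but some lower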;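 note: thallium influx through GIRK channels coupled to M4 in HEK293 cells with BTC-AM dye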); details: at 10 µM, actives lie on both sides
Chain of Muscarinic acetylcholine receptor M4 (Homo sapiens) (P08173 whole entry, looked up): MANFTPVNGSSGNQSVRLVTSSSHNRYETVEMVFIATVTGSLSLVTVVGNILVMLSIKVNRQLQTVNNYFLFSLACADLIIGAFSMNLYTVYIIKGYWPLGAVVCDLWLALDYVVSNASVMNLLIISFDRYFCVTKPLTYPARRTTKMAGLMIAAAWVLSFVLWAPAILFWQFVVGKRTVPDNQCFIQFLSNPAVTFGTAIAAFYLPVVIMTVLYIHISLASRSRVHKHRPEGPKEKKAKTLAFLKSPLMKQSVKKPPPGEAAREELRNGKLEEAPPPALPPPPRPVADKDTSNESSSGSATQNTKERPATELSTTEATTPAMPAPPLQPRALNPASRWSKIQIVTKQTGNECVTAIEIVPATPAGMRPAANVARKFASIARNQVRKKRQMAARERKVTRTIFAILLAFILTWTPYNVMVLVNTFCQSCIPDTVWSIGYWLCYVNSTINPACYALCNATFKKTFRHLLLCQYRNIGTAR
Method in brief: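 Material: HEK293 cells with M4 receptor and GIRK channels; Times: cells overnight at 37 °C, BTC-AM loading 1 h, reads 2 min total; Technique: kinetic BTC-AM fluorescence sampled at 1 Hz, 10 s pre-addition baseline; Read-out basis: slope over 15–24 s of trace normalized to starting intensity; Controls: carbachol positive, DMSO negative.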

[7] = inhibitors of Sendai virus-induced IRF3 signaling, primary screen, TLR/RLR signaling modifier project, cell-based, Sendai virus stimulus, luciferase, 10K MLSCN set (AID 602276;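 active = inhibition at or above 50% at 10 µM; inactive = inhibition below 50%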;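 note: firefly luciferase from ISG56 promoter only with Renilla not read in this screen; 0% = Sendai virus plus DMSO and 100% = medium plus DMSO without virus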); details: HEK293 RL24 IRF3 luciferase reporter, at 10 µM, stronger effect = higher value
[8] = inhibitors of poly I:C-induced TLR3 signaling, primary screen, cell-based, poly I:C stimulus, luciferase, 10K MLSCN set (AID 602277;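 active = inhibition of the reporter signal at or above 50%; inactive = inhibition below 50%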); details: HEK293-TLR3 RL24 IRF3 luciferase reporter, at 10 µM, stronger effect = higher value

| SMILES | cell count [1] | inhibition [1] | inhibition of aggregation [2] | nuclei count [2] | inhibition [3] | nuclei count [3] | fluorescence slope [4] | NADPH fluorescence slope [5] | fluorescence slope [6] | inhibition [7] | inhibition [8] |
| --- | --- | --- | --- | --- | --- | --- | --- | --- | --- | --- | --- |
| CC(C)NC(=O)NC(=O)COc1cccc2c1OC(C)(C)C2 | 749 | -10.1% (inactive) | -13.5% (inactive) | 105% | -16.4% (inactive) | 100% | -0.556 (inactive) | -2.9e-05 (inactive) | 0.00684 (inactive) | 17.1% (inactive) | 29.7% (inactive) |
| COc1ccc(CC(NC(C)=O)C(=O)NC2CCN(C(=O)Nc3ccc(C#N)cc3)CC2)cc1OC (centres undefined) | 312 | -1.9% (inactive) | -14.4% (inactive) | 102% | -29.9% (inactive) | 112% | -0.415 (inactive) | 8.5e-05 (inactive) | 0.00714 (inactive) | 14.2% (inactive) | 14.3% (inactive) |
| COC(=O)c1[nH]c(C)c(/C(O)=C2\C(=O)C(=O)N(CCCN3CCOCC3)C2c2ccccn2)c1C (centres undefined) | 814 | 0.6% (inactive) | 14.2% (inactive) | 110% | -1.3% (inactive) | 113% | -0.473 (inactive) | -2.7e-06 (inactive) | 0.00368 (inactive) | 12.3% (inactive) | 9.49% (inactive) |
| O=C(CCn1c(=O)sc2ccccc21)Nc1cccnc1 | 572 | -7.6% (inactive) | 20.2% (inactive) | 81.9% | -11.2% (inactive) | 110% | -0.443 (inactive) | 0.000131 (inactive) | 0.00603 (inactive) | 8.62% (inactive) | 10.8% (inactive) |
| O=C(Nc1ccc2c(c1)OCO2)c1ccc(Br)c(S(=O)(=O)N2CCCC2)c1 | 660 | -5.2% (inactive) | -2% (inactive) | 103% | -99.5% (inactive) | 90.4% | -0.505 (inactive) | -6.5e-05 (inactive) | 0.0042 (inactive) | -20.9% (inactive) | -15.4% (inactive) |
| Cc1ccsc1C1C2=C(CCCC2=O)Nc2ncnn21 (centres undefined) | 266 | -3.8% (inactive) | 15.5% (inactive) | 86.7% | -2.9% (inactive) | 101% | -0.523 (inactive) | -0.000154 (inactive) | 0.00358 (inactive) | 12.8% (inactive) | 16.1% (inactive) |
| CC(C)CC(c1nnnn1C1CCCC1)N1CCN(c2ccccc2F)CC1 (centres undefined) | 384 | -3.6% (inactive) | 6.8% (inactive) | 91.4% | -26.9% (inactive) | 109% | -0.589 (inactive) | 2e-05 (inactive) | 0.00507 (inactive) | 15.2% (inactive) | 26.4% (inactive) |
| COC(=O)Cn1c(C)nc2c(sc3nc(C)cc(C)c32)c1=O | 674 | -5% (inactive) | 14.7% (inactive) | 81.2% | 16% (inactive) | 100% | -0.603 (inactive) | -2e-05 (inactive) | 0.00473 (inactive) | -40.7% (inactive) | -91.2% (inactive) |
| CCCc1cc(C(N)=O)c(NC(=O)c2ccco2)s1 | 356 | -5.6% (inactive) | 2.7% (inactive) | 97.2% | -45% (inactive) | 111% | -0.54 (inactive) | -5.6e-05 (inactive) | 0.00337 (inactive) | -0.517% (inactive) | -22.9% (inactive) |
| Cc1nn(-c2ccc(F)cc2)c2nc(N)c(C#N)c(-c3cccs3)c12 | 483 | 5.7% (inactive) | 3% (inactive) | 81.1% | -126% (inactive) | 160% | -0.437 (inactive) | -1.4e-05 (inactive) | 0.00193 (inactive) | 12.4% (inactive) | 20.7% (inactive) |
| Cn1c(=O)c2c(nc(SCC(=O)O)n2Cc2cccc(C(F)(F)F)c2)n(C)c1=O | 204 | -0.8% (inactive) | -19.7% (inactive) | 77.2% | 9.2% (inactive) | 74.6% | -0.531 (inactive) | 6.2e-06 (inactive) | 0.0052 (inactive) | 15.4% (inactive) | 13.8% (inactive) |
| O=C(O)c1cnn2c1NC(c1ccc(F)cc1)CC2C(F)(F)F (centres undefined) | 613 | 10.2% (inactive) | -6.3% (inactive) | 99.2% | -85.7% (inactive) | 116% | -0.472 (inactive) | -4.5e-05 (inactive) | 0.00543 (inactive) | 10.7% (inactive) | 1.93% (inactive) |
| COC(=O)Nc1ccc(S(=O)(=O)N(C)CC(F)(F)C(F)F)cc1 | 642 | -11.1% (inactive) | -5.6% (inactive) | 114% | -57.5% (inactive) | 86.7% | -0.568 (inactive) | 3.2e-05 (inactive) | 0.00406 (inactive) | 12% (inactive) | 13.7% (inactive) |
| Cc1ccc(-n2ncc3c(N4CCN(c5ccc(F)cc5)CC4)ncnc32)c(C)c1 | 514 | -6.8% (inactive) | 4.6% (inactive) | 83.4% | 32.4% (inactive) | 92.4% | -0.521 (inactive) | -0.000115 (inactive) | 0.00599 (inactive) | -19.8% (inactive) | -65.4% (inactive) |
